From ChEMBL document CHEMBL4428038, “Overcoming chloroquine resistance in malaria: Design, synthesis and structure-activity relationships of novel chemoreversal agents” (Eur J Med Chem, 2016)
Calls of active or inactive are those of the source. The calls are words filed in the database; no cut-off is given here.

What was measured:
Plasmodium falciparum K1 = assay: Inhibition of CRT CVIET haplotype mutant in Plasmodium falciparum K1 isolate MRA-159 infected in erythrocytes assessed as chloroquine-coumarin probe accumulation at 10 uM after 10 hrs by Hoechst 33342 staining based flow cytometry (reference value: 35.57 +/- 3.84%); type: cell-based; parameters: scale not given: the % may be the effect or the level left
How it was run: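 Infected erythrocyte cultures at 2.5% hematocrit and 7–12% parasitemia, synchronized to late-ring/early-trophozoite stage, were incubated with chloroquine-coumarin probe plus test agent for 10 h at 37 C. Cells were then washed, resuspended in PBS and read by flow cytometry (405 nm excitation, 450/50 filter). Hoechst-stained duplicate wells set parasitemia. Uptake = % infected erythrocytes fluorescent. Controls: PBS (negative), desipramine and parent compound (positive). ≥3 independent experiments; mean ± SEM.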

Plasmodium falciparum [1] = assay: Intrinsic antimalarial activity against chloroquine-sensitive Plasmodium falciparum 3D7 isolate MRA-102 assessed as reduction in parasite viability at 500 nM; type: functional, organism-based
Plasmodium falciparum [2] = assay: Intrinsic antimalarial activity against chloroquine-sensitive Plasmodium falciparum HB3 isolate MRA-155 assessed as reduction in parasite viability at 500 nM; type: functional, organism-based
Plasmodium falciparum [3] = assay: Intrinsic antimalarial activity against intermediate chloroquine-resistant Plasmodium falciparum 7G8 isolate MRA-154 harboring CRT SVMNT haplotype mutant assessed as reduction in parasite viability at 500 nM; type: functional, organism-based
Plasmodium falciparum [4] = assay: Intrinsic antimalarial activity against chloroquine-resistant Plasmodium falciparum K1 isolate MRA-159 harboring CRT CVIET haplotype mutant assessed as reduction in parasite viability at 500 nM; type: functional, organism-based
Plasmodium falciparum [5] = assay: Intrinsic antimalarial activity against chloroquine-resistant Plasmodium falciparum Dd2 isolate MRA-156 harboring CRT K76T mutant assessed as reduction in parasite viability at 500 nM; type: functional, organism-based
Plasmodium falciparum [6] = assay: Intrinsic antimalarial activity against chloroquine/artemisinin-resistant Plasmodium falciparum ARS233 harboring CRT K76T mutant assessed as reduction in parasite viability at 500 nM; type: functional, organism-based
Plasmodium falciparum [7] = assay: Intrinsic antimalarial activity against chloroquine/artemisinin-resistant Plasmodium falciparum ARS272 harboring CRT K76T mutant assessed as reduction in parasite viability at 500 nM; type: functional, organism-based
Plasmodium falciparum [8] = assay: Intrinsic antimalarial activity against chloroquine-resistant Plasmodium falciparum NHP4559 harboring CRT K76T mutant assessed as reduction in parasite viability at 500 nM; type: functional, organism-based
Plasmodium falciparum [9] = assay: Intrinsic antimalarial activity against chloroquine/artemisinin-resistant Plasmodium falciparum NHP4773 harboring CRT K76T mutant assessed as reduction in parasite viability at 500 nM; type: functional, organism-based

Compound | Activity (Plasmodium falciparum K1) | Activity (Plasmodium falciparum [1]) | Activity (Plasmodium falciparum [2]) | Activity (Plasmodium falciparum [3]) | Activity (Plasmodium falciparum [4]) | Activity (Plasmodium falciparum [5]) | Activity (Plasmodium falciparum [6]) | Activity (Plasmodium falciparum [7]) | Activity (Plasmodium falciparum [8]) | Activity (Plasmodium falciparum [9])
N#CC(CCN1CCC(O)CC1)(c1ccccc1)c1ccccc1 | 63.9% | inactive | inactive | inactive | inactive | inactive | inactive | inactive | inactive | inactive
CSc1ccc2c(c1)C(=O)Cc1ccccc1S2 | 49.3% | inactive | inactive | inactive | inactive | inactive | inactive | inactive | inactive | inactive
N[C@@H]1C2CCN(CC2)[C@@H]1Cc1ccccc1 (relative stereo) | 40.1% | inactive | inactive | inactive | inactive | inactive | inactive | inactive | inactive | inactive
Ic1ccccc1CNCC(c1ccccc1)c1ccccc1 | 50.9% | inactive | inactive | inactive | inactive | inactive | inactive | inactive | inactive | inactive
NC(=O)C(CCN1CCCCC1)(c1ccccc1)c1ccccc1 | 63.2% | inactive | inactive | inactive | inactive | inactive | inactive | inactive | inactive | inactive
NC(=O)C(CCN1CCN(c2ccc(F)cc2)CC1)(c1ccccc1)c1ccccc1 | 57.7% | inactive | inactive | inactive | inactive | inactive | inactive | inactive | inactive | inactive
CC(C)(C)OC(=O)N1CCCC(N)C1 (stereo unspecified) | 52.2% | inactive | inactive | inactive | inactive | inactive | inactive | inactive | inactive | inactive
OC1(c2ccc(Cl)cc2)CCNCC1 | 27.5% | inactive | inactive | inactive | inactive | inactive | inactive | inactive | inactive | inactive
Ic1ccccc1CN[C@@H]1C2CCN(CC2)[C@@H]1Cc1ccccc1 (relative stereo) | 25.8% | inactive | inactive | inactive | inactive | inactive | inactive | inactive | inactive | inactive
CC(C)(C)OC(=O)N1CCN(C2Cc3ccccc3Sc3ccc(Cl)cc32)CC1 (stereo unspecified) | 43.4% | inactive | inactive | inactive | inactive | inactive | inactive | inactive | inactive | inactive
O=C1Cc2ccccc2Sc2ccccc21 | 50.7% | inactive | inactive | inactive | inactive | inactive | inactive | inactive | inactive | inactive
N#CC(CCN1CCN(c2ccc(F)cc2)CC1)(c1ccccc1)c1ccccc1 | 49% | inactive | inactive | inactive | inactive | inactive | inactive | inactive | inactive | inactive
NCC(CCN1CCCCC1)(c1ccccc1)c1ccccc1 | 61% | inactive | inactive | inactive | inactive | inactive | inactive | inactive | inactive | inactive
N#CC(CCN1CCC(N)CC1)(c1ccccc1)c1ccccc1 | 58% | inactive | inactive | inactive | inactive | inactive | inactive | inactive | inactive | inactive
NC(=O)C(CCN1CCC(O)CC1)(c1ccccc1)c1ccccc1 | 51.3% | inactive | inactive | inactive | inactive | inactive | inactive | inactive | inactive | inactive
O=C1C2CCN(CC2)C1C(c1ccccc1)c1ccccc1 (stereo unspecified) | 49% | inactive | inactive | inactive | inactive | inactive | inactive | inactive | inactive | inactive
NCC(CCN1CCN(c2ccc(F)cc2)CC1)(c1ccccc1)c1ccccc1 | 60.5% | inactive | inactive | inactive | inactive | inactive | inactive | inactive | inactive | inactive
O=C1C2CCN(CC2)C1Cc1ccccc1 (stereo unspecified) | 34.7% | inactive | inactive | inactive | inactive | inactive | inactive | inactive | inactive | inactive
O=C1Cc2ccccc2Sc2ccc(Cl)cc21 | 49.1% | inactive | inactive | inactive | inactive | inactive | inactive | inactive | inactive | inactive
c1ccc(CNC2C3CCN(CC3)C2Cc2ccccc2)cc1 (mixture of isomers) | 74.4% | inactive | inactive | inactive | inactive | inactive | inactive | inactive | inactive | inactive
N#CC(CCBr)(c1ccccc1)c1ccccc1 | 29.6% | inactive | inactive | inactive | inactive | inactive | inactive | inactive | inactive | inactive
CNCCCN1c2ccccc2CCc2ccccc21 | 78.8% |  |  |  |  |  |  |  |  | 
N#CC(CCN1CCC(O)(c2ccc(Cl)cc2)CC1)(c1ccccc1)c1ccccc1 | 25.9% | inactive | inactive | inactive | inactive | inactive | inactive | inactive | inactive | inactive
O=C1/C(=C/c2ccccc2)N2CCC1CC2 | 39% | inactive | inactive | inactive | inactive | inactive | inactive | inactive | inactive | inactive
